Screens deposited in PubChem by The Scripps Research Institute Molecular Screening Center.
OX1R antag-1 = OX1R (HCRTR1) antagonists, primary screen, fluorescence, CHO/OX1R cells, Fluo-8 calcium, orexin A; inhibition, % at 5 µM; Fluo-8 calcium fluorescence; AID 434989, 2010; 330,000 tested, 0.43% active;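 active means inhibition above its plate's threshold, mean inhibition of all tested compounds on the plate plus 3 SD, cut at about 37% in these data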
TAAR1 antag = human TAAR1 antagonists, primary screen, Fluo-8 calcium fluorescence, CHO RD-HGA16 cells; Trace amine-associated receptor 1 (Homo sapiens), Q96RJ0; antagonist; inhibition, % at 3 µM; 360,000 tested, 1.5% active; AID 624466, 2012;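 active means inhibition above a per-plate cutoff, the mean inhibition of test compounds on that plate plus 3 SD, cut at about 49% in these data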
Target sequence (Q96RJ0 whole entry, looked up): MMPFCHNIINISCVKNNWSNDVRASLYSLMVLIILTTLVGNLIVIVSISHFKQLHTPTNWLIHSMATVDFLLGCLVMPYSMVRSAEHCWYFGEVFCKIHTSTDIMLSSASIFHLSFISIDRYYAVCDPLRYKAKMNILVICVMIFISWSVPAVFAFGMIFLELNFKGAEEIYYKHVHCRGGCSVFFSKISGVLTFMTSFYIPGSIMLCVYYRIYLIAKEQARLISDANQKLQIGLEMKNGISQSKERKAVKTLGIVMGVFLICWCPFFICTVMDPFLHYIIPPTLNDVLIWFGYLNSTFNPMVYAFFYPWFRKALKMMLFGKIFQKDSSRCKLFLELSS
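Material: CHO RD-HGA16 cells bearing hTAAR1; compound dosing: one-point dosing, 3 µM nominal final; schedule: dye loading 75 min at 37 °C, then 30 min room temperature; measured by: calcium fluorescence with Fluo-8; control set: vehicle and agonist controls; replication: n of 1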
OX1R antag-2 = antagonists of human orexin 1 receptor (OX1R) | OX1R-expressing cells, FRET antagonist read-out | inhibition, % at 6.6 µM | AID 485270, 2010 | Orexin/Hypocretin receptor type 1 (Homo sapiens), O43613 | 330,000 tested, 1.8% active; in the data active means inhibition mostly above about 38%, no sharp cut-off; inactive means mostly below about 40%
TAAR1 ag = human TAAR1 agonists, primary screen, Fluo-8 calcium fluorescence, CHO RD-HGA16 cells; vehicle wells 0%, saturating PEA agonist 100%; activation, % at 3 µM; 360,000 tested, 0.99% active;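 active means activation above the mean activation of all test compounds in the run plus 3 SD, cut at about 38% in these data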
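Assay system – CHO-derived RD-HGA16 cells with stable Gα16 and human TAAR1 · Compound dosing – one-point dosing at 3 µM (nominal) · Incubation – 17-24 h seeding, 75 min 37 °C dye, 30 min RT · Measured by – kinetic Fluo-8 calcium fluorescence · Control set – DMSO vehicle as 0%, PEA at EC100 as 100% · Repeats – single well for each compound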
GPR7 antag = GPR7 receptor antagonists, primary screen, cell-based, fluorescence, single concentration; Neuropeptides B/W receptor type 1 (Homo sapiens), P48145; GPR7-expressing cells, fluorescence antagonist assay; inhibition, % at 4.4 µM; 290,000 tested, 1.1% active; in the data active means inhibition above about 16%, passing the limit was not always enough;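 further: cells stimulated with the agonist NPW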
Target sequence (P48145 whole entry, looked up): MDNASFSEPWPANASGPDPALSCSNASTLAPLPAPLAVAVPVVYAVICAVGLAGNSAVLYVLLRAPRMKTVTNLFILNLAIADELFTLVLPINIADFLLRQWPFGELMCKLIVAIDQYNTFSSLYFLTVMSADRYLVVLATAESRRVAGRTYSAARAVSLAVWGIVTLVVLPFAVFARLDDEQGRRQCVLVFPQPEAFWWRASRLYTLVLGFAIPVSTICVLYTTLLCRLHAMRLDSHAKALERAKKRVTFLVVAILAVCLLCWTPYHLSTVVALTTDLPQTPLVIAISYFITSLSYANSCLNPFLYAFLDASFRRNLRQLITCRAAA
CHO parental Ca = ATP-evoked calcium signal inhibitors, parental CHO, primary screen, counter-screen for OX1R antagonist project, cell-based, fluorescence, Fluo-8 calcium dye; 330,000 tested, 0.63% active; inhibition, % at 5.6 µM; parental CHO-K1, ATP-induced calcium, Fluo-8 fluorescence;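 active means inhibition above that plate's mean sample inhibition plus 3 SD, cut at about 26% in these data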
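Assay system: parental CHO cells; Read-out basis: percent inhibition of ATP-evoked calcium rise, normalized to controls; Benchmarks: ATP and no-ATP DMSO wells; Compound dosing: single nominal dose of 5.6 µM per compound; Signal: Fluo-8 calcium dye fluorescence; Also added: ATP as calcium-mobilizing challenge; Repeats: singlicate.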
TAAR1 ag confirm = human TAAR1 agonists, retest of hits, confirmation, Fluo-8 calcium fluorescence, CHO RD-HGA16 cells. shares compounds with TAAR1 ag. scaled: DMSO 0%, maximal phenethylamine 100%. activation, % at 3 µM. 2,400 tested, 82% active;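 active means activation above a cutoff set at the run's mean compound activation plus 3 SD, cut at about 39% in these data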
Ga16 nonsel ag = nonselective calcium mobilization agonists, CHO-Ga16 cells, counter-screen for hTAAR1 agonist project, cell-based, fluorescence, CHO-Ga16 parental line; AID 651787, 2012; Fluo-8 calcium fluorescence; normalized to maximal ATP response, DMSO zero; 2,400 tested, 50% active; shares compounds with TAAR1 ag; activation, % at 3 µM;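 active means activation above the run cutoff, the mean activation over all tested wells plus 3 SD, cut at about 12% in these data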
TAAR1 desens = TAAR1 desensitization by agonist hits, confirmation, counter-screen for TAAR1 agonist project, cell-based, fluorescence, tachyphylaxis; AID 651951, 2012; shares compounds with TAAR1 ag; inhibition, % at 3 µM; 2,400 tested, 46% active; CHO RD-HGA16 hTAAR1, Fluo-8 calcium, beta-PEA response inhibition;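 active means inhibition above the run cutoff, the mean inhibition of all test compounds plus 3 SD, cut at about 49% in these data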;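 further: beta-PEA stimulus applied at its EC80; loss of beta-PEA calcium signal after compound pretreatment read as receptor desensitization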
Ga16 nonsel ant = inhibition of ATP-evoked calcium response in CHO-Ga16 cells, counter-screen for TAAR1 agonist project, cell-based, fluorescence; 2,400 tested, 39% active; CHO-Ga16 ATP-induced calcium, Fluo-8 fluorescence; AID 651952, 2012; inhibition, % at 3 µM; shares compounds with TAAR1 ag;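 active means inhibition above the plate's mean compound inhibition plus 3 SD, computed per plate, cut at about 22% in these data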
Large screens that a line does not name were inactive (follow-up assays come after a bar, where shown). In the library only some 4.6% were active in any assay of this set; here they are far more common.

Cc1ccc(N(C)c2nc(N)nc(N)c2N=O)cc1	TAAR1 ag 59 (no result: OX1R antag-1, OX1R antag-2, GPR7 antag, CHO parental Ca) | TAAR1 ag confirm 53 | Ga16 nonsel ag 65 | TAAR1 desens inactive | Ga16 nonsel ant 37
COc1ccc(C(=O)N2CCCCCC2)cc1S(=O)(=O)N1CCOCC1	none
COc1cccc(/C=N/NC(=O)N/N=C/c2cccc(OC)c2O)c1O	none
O=C(NC1CCC(O)CC1)c1cccc2cccnc12 (stereo not given)	none
Cc1cc(C)c2cc(CN(CCN(C)C)C(=O)Nc3ccccc3Cl)c(=O)[nH]c2c1	none
CN1CCc2c(c3ccccc3n2C)C1	TAAR1 ag 54.9 | TAAR1 ag confirm 81.2 | Ga16 nonsel ag inactive | TAAR1 desens inactive | Ga16 nonsel ant inactive
O=C(COc1ccc(S(=O)(=O)Nc2ccc(Cl)cc2)cc1)N1CCOCC1	TAAR1 ag 56.6 | TAAR1 ag confirm 55.7 | Ga16 nonsel ag 31.1 | TAAR1 desens inactive | Ga16 nonsel ant inactive
Cc1ccc(CNC(=S)NC2CCC(C(C)(C)C)CC2)cc1 (stereo not given)	none (no result: OX1R antag-1, OX1R antag-2, CHO parental Ca)
CC(C)NC(=O)N(C)C[C@H]1Oc2c(NS(=O)(=O)c3ccccc3)cccc2C(=O)N([C@H](C)CO)C[C@@H]1C	none (no result: GPR7 antag)
Cn1c2ccccc2c(=O)c2c(=O)n(C3CCCCC3)c(-c3ccco3)nc21	TAAR1 ag 103.2 | TAAR1 ag confirm 87.2 | Ga16 nonsel ag 62.2 | TAAR1 desens inactive | Ga16 nonsel ant 24.7
COc1ccccc1OCc1nnc(SCC(=O)NCc2ccco2)n1Cc1ccco1	none
COc1cccc(CNC(=O)C(CCSC)NS(=O)(=O)c2ccc3c(c2)oc(=O)n3C)c1 (stereo not given)	none
CCOc1ccc(C(=O)NCCCN2CCOCC2)cc1OCC	none
CC(OC(=O)c1oc2ccccc2c1COc1ccccc1)C(N)=O (stereo not given)	none
COc1cccc(OCc2cc(C(=O)NCc3ccccn3)no2)c1	none
C[C@H](NC(=O)[C@@H]1CSC2c3ccccc3C(=O)N21)C(=O)NCCc1ccccc1 (stereo not given in full)	TAAR1 ag 68 | TAAR1 ag confirm 81 | Ga16 nonsel ag inactive | TAAR1 desens inactive | Ga16 nonsel ant inactive
COc1ccc(CC(=O)O/N=C(\N)Cc2cccc3ccccc23)cc1OC	TAAR1 ag 42 | TAAR1 ag confirm 65 | Ga16 nonsel ag inactive | TAAR1 desens inactive | Ga16 nonsel ant inactive
CCOC(=O)c1c(NC(=O)c2ccco2)sc2c1CCCC2	none
CN(C(=O)c1ccc(NC(=O)Cc2ccc([N+](=O)[O-])cc2)cc1)C1CC1	TAAR1 ag 77.3 (no result: GPR7 antag) | TAAR1 ag confirm 97.1 | Ga16 nonsel ag 41.5 | TAAR1 desens inactive | Ga16 nonsel ant inactive
CCOC(=O)C1(CC2CCCCO2)CCN(Cc2cc3ccccc3[nH]2)CC1 (stereo not given)	OX1R antag-1 53, TAAR1 antag 105, TAAR1 ag 149, GPR7 antag 96, CHO parental Ca 36 | TAAR1 ag confirm 114 | Ga16 nonsel ag 98 | TAAR1 desens 104 | Ga16 nonsel ant 95
COC(=O)[C@@]1(Cc2ccc(F)cc2)[C@H]2c3cc(C(=O)N4CCCC4)n(CC4CC4)c3C[C@H]2CN1C(=O)c1ccccc1	TAAR1 ag 70 (no result: OX1R antag-1, OX1R antag-2, GPR7 antag, CHO parental Ca) | TAAR1 ag confirm 76 | Ga16 nonsel ag 38 | TAAR1 desens 52 | Ga16 nonsel ant 32
Cc1cccc(C(=O)NC(NCCc2ccccc2)C(Cl)(Cl)Cl)c1 (stereo not given)	TAAR1 antag 61, TAAR1 ag 80 | TAAR1 ag confirm 69 | Ga16 nonsel ag inactive | TAAR1 desens inactive | Ga16 nonsel ant inactive
O=C1NC(CCc2ccccc2)C(=O)N1CCOc1cccc(Br)c1 (stereo not given)	TAAR1 ag 59.1 | TAAR1 ag confirm inactive | Ga16 nonsel ag inactive | TAAR1 desens inactive | Ga16 nonsel ant inactive
CCOc1cc2c(C#N)c(N3CCNCC3)nc(N)c2c(N)n1	TAAR1 antag 53.6, TAAR1 ag 61.0 | TAAR1 ag confirm 82.8 | Ga16 nonsel ag inactive | TAAR1 desens 81.3 | Ga16 nonsel ant inactive
N#C/C(=C/c1cn[nH]c1-c1cccc(Br)c1)C(=O)O	TAAR1 ag 71 | TAAR1 ag confirm 112 | Ga16 nonsel ag 52 | TAAR1 desens inactive | Ga16 nonsel ant inactive
O=c1c2ccccc2sn1-c1ccccc1	TAAR1 antag 50, TAAR1 ag 55, CHO parental Ca 48 | TAAR1 ag confirm 38 | Ga16 nonsel ag 27 | TAAR1 desens inactive | Ga16 nonsel ant 32
O=C1CCc2cc(S(=O)(=O)NC(Cc3ccccc3)C(=O)NCCC3=CCCCC3)ccc2N1 (stereo not given)	none
COCc1cc(C)nc(N2CCNCC2)c1C#N	TAAR1 ag 52.7 | TAAR1 ag confirm 56.6 | Ga16 nonsel ag inactive | TAAR1 desens inactive | Ga16 nonsel ant inactive
CC(=O)Nc1cccc(C(=O)/C=C/c2ccc(/C=C/C(=O)c3cccc(NC(C)=O)c3)cc2)c1	none
C=CCC[C@H](Cc1ccc(F)cc1)C(=O)OC[C@@H](Cc1c[nH]c2ccccc12)NC(=O)[C@@H](CC=C)CC(=O)N[C@@H](CO)Cc1ccccc1	none (no result: GPR7 antag)
CCCCCc1nc2c(C#N)c(-c3ccc(Cl)cc3)ccn2n1	none
Cc1nc2c(c(=O)c3ccccc3n2C)c(=O)n1C1CCCCCC1	TAAR1 ag 49.6 | TAAR1 ag confirm 56.4 | Ga16 nonsel ag 50.8 | TAAR1 desens inactive | Ga16 nonsel ant inactive
